Data reported in ChEMBL document CHEMBL1147664, “(S)-4,5-dihydro-2-(2-hydroxy-4-hydroxyphenyl)-4-methyl-4-thiazolecarboxylic acid polyethers: a solution to nephrotoxicity” (J Med Chem, 2006).

Columns and labels:
Rattus norvegicus [1] = assay: Distribution in Sprague-Dawley rat pancreas at 300 umol/kg, sc after 2 hrs; assay type: ADME, organism-based; details: in vivo
Outline: (§1)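 Male Sprague-Dawley rats (250–350 g), single sc 300 μmol/kg dose; euthanized by CO2 at 2, 4, 6, 8 h (n = 3 per time point). Citrated cardiac-puncture plasma; tissues homogenized in water 1:2 (w/v), proteins precipitated with methanol at −20 °C, filtered. Reversed-phase HPLC with UV at 310 nm; levels from calibration curves, as nmol/g wet weight; detection limit about 5 nmol/g.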

Rattus norvegicus [2] = assay: Distribution in Sprague-Dawley rat pancreas at 300 umol/kg, sc after 8 hrs; assay type: ADME, organism-based; details: in vivo; outline: as §1
Sapajus apella [3] = assay: Iron-clearing efficiency in iron-loaded Cebus apella at 150 umol/kg, sc; assay type: functional
Outline: (§2)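 Cebus apella monkeys (3.5–4 kg), iron overloaded with iv iron dextran (about 500 mg Fe/kg), used at least 60 d later; single 150 μmol/kg dose. Feces and urine collected every 24 h from 4 d before to 5 d after dosing; iron by flame atomic absorption. Efficiency = (2-day post-drug iron minus mean 4-day baseline) / theoretical output, as percent; mean ± SEM.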

Rattus norvegicus [4] = assay: Distribution in Sprague-Dawley rat kidney at 300 umol/kg, sc after 2 hrs; assay type: ADME, organism-based; details: in vivo; outline: as §1
Rattus norvegicus [5] = assay: Distribution in Sprague-Dawley rat heart at 300 umol/kg, sc after 2 hrs; assay type: ADME, organism-based; details: in vivo; outline: as §1
Sapajus apella [6] = assay: Iron-clearing efficiency in iron-loaded Cebus apella at 150 umol/kg, po; assay type: functional; outline: as §2
Rattus norvegicus [7] = assay: Distribution in Sprague-Dawley rat heart at 300 umol/kg, sc after 8 hrs; assay type: ADME, organism-based; details: in vivo; outline: as §1
Rattus norvegicus [8] = assay: Iron-clearing efficiency in non-iron-overloaded Sprague-Dawley rat at 300 umol/kg, po; assay type: functional
Outline: (§3)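 Bile-duct-cannulated, non-iron-overloaded male Sprague-Dawley rats (400–450 g), single 300 μmol/kg dose po or sc, given in water or as the monosodium salt depending on compound. Bile collected at 3-h intervals for 24 h; urine at 24 h. Efficiency = (treated minus control iron excretion) / theoretical output, as percent; mean ± SEM.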

Plasma = assay: Distribution in Sprague-Dawley rat plasma at 300 umol/kg, sc; assay type: ADME; details: read-out: Cp; outline: as §1
Rattus norvegicus [9] = assay: Iron-clearing efficiency in non-iron-overloaded Sprague-Dawley rat at 300 umol/kg, sc; assay type: functional; outline: as §3
Rattus norvegicus [10] = assay: Distribution in Sprague-Dawley rat heart at 300 umol/kg, sc after 4 hrs; assay type: ADME, organism-based; details: in vivo; outline: as §1
[11] = Apparent partition coefficient of the compound at pH7.4; assay type: physicochemical; details: octanol/water, pH 7.4; read-out: LogD7.4
Outline: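 Apparent partition coefficient by shake-flask direct method between octanol and TRIS buffer, pH 7.4; reported as log of the fraction in the octanol layer (log P_app).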

Rattus norvegicus [12] = assay: Distribution in Sprague-Dawley rat kidney at 300 umol/kg, sc after 8 hrs; assay type: ADME, organism-based; details: in vivo; outline: as §1
[13] = Distribution in Sprague-Dawley rat plasma at 300 umol/kg, sc after 8 hrs; assay type: ADME, organism-based; outline: as §1
[14] = Distribution in Sprague-Dawley rat plasma at 300 umol/kg, sc after 2 hrs; assay type: ADME, organism-based; outline: as §1
Rattus norvegicus [15] = assay: Nephrotoxicity in rat at 300 umol/kg; details: in vivo
Rattus norvegicus [16] = assay: Distribution in Sprague-Dawley rat liver at 300 umol/kg, sc after 2 hrs; assay type: ADME, organism-based; details: in vivo; outline: as §1
Rattus norvegicus [17] = assay: Distribution in Sprague-Dawley rat liver at 300 umol/kg, sc after 8 hrs; assay type: ADME, organism-based; details: in vivo; outline: as §1

Row | Structure (SMILES) | Drug uptake (Rattus norvegicus [1]) | Activity (Sapajus apella [3]) | Activity (Sapajus apella [6]) | Activity (Rattus norvegicus [8]) | Activity (Rattus norvegicus [9]) | logD [11] | further results
1 | COCCOCCOCCOc1ccc(C2=N[C@@](C)(C(=O)O)CS2)c(O)c1 | 30 nmol/g | 30.4% | 25.4% | 5.5% | 8.7% | -1.1 | Drug uptake (Rattus norvegicus [2]): 3 nmol/g; Drug uptake (Rattus norvegicus [4]): 41 nmol/g; Drug uptake (Rattus norvegicus [5]): 9 nmol/g; Drug uptake (Rattus norvegicus [7]): 2 nmol/g; concentration (Plasma): < 10 µM; Drug uptake (Rattus norvegicus [10]): 5 nmol/g; Drug uptake (Rattus norvegicus [12]): < 10 nmol/g
2 | COc1ccc(C2=N[C@@](C)(C(=O)O)CS2)c(O)c1 | 38 nmol/g | – | – | 6.6% | – | – | concentration at 8 h [13]: 75 µM; concentration at 2 h [14]: 470 µM; Activity (Rattus norvegicus [15]): Active
3 | CC1(C)SC(c2ccc(O)cc2O)=N[C@H]1C(=O)O | – | – | – | – | – | -0.91 | –
4 | O=C(O)[C@H]1CSC(c2ccccc2O)=N1 | – | – | – | – | – | -0.93 | –
5 | COCCOCCOCCOc1ccc(C2=N[C@@](C)(C(=O)OC(C)C)CS2)c(O)c1 | – | – | 19.5% | 13.9% | 22.1% | – | –
6 | C[C@]1(C(=O)O)CSC(c2ccccc2O)=N1 | – | – | – | – | – | -0.34 | –
7 | CC1(C)SC(c2ccccc2O)=N[C@H]1C(=O)O | – | – | – | – | – | -0.34 | –
8 | CCOC(=O)[C@@]1(C)CSC(c2ccc(OCCOCCOCCOC)cc2O)=N1 | – | 17.9% | – | – | 11.4% | – | –
9 | C[C@]1(C(=O)O)CSC(c2ccc(O)cc2O)=N1 [DEFERITRIN] | 6 nmol/g | 15.9% | 16.8% | 1.1% | 1.1% | – | Drug uptake (Rattus norvegicus [4]): 100 nmol/g; Drug uptake (Rattus norvegicus [5]): 5 nmol/g; Drug uptake (Rattus norvegicus [16]): 48 nmol/g; concentration (Plasma): < 10 µM; Drug uptake (Rattus norvegicus [17]): 12 nmol/g; Drug uptake (Rattus norvegicus [12]): 9 nmol/g
